Results taken from ChEMBL document CHEMBL4765350, “Receptor-interacting protein kinase 2 (RIPK2) and nucleotide-binding oligomerization domain (NOD) cell signaling inhibitors based on a 3,5-diphenyl-2-aminopyridine scaffold” (Eur J Med Chem, 2020).
Calls of active or inactive are those of the source. The rule behind the calls is not given here.

Assays:
Activin receptor type-1 = target: T1, Activin receptor type-1 (Homo sapiens, UniProt Q04771); test: Inhibition of human ALK2 using casein as substrate in presence of 10 uM [gamma33P] ATP by kinase assay
T1 sequence (Q04771 whole entry): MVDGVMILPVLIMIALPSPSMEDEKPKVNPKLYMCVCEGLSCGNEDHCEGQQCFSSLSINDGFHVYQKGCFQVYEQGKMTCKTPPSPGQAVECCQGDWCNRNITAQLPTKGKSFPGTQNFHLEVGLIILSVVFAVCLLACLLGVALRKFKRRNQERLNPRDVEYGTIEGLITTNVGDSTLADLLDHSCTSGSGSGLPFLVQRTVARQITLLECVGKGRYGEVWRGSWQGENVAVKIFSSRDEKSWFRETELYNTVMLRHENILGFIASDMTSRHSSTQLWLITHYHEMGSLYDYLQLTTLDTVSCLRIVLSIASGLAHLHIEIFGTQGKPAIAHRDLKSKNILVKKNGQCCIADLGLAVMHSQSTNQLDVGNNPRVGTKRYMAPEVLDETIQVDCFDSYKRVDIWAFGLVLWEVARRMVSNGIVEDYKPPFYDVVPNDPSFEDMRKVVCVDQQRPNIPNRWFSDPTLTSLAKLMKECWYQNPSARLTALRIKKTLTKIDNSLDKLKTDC

[1] = target: T2, Activin receptor type-1 (Homo sapiens) (UniProt Q04771); test: Inhibition of human ALK2 using casein as substrate at 10 uM in presence of 10 uM [gamma33P] ATP by kinase assay
T2 sequence (whole entry): T1 sequence (Q04771 whole entry)

[2] = target: T3, Receptor-interacting serine/threonine-protein kinase 2 (Homo sapiens, UniProt O43353); test: Inhibition of recombinant human RIPK2 incubated for 2 hr by ADP-Glo assay
Procedure, shortened: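 IC50 values reported as the mean of two or three determinations ± standard deviation.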

[3] = target: T3, Receptor-interacting serine/threonine-protein kinase 2; test: Inhibition of recombinant human RIPK2 at 10 uM incubated for 2 hr by ADP-Glo assay
[4] = target: Nucleotide-binding oligomerization domain-containing protein 2 (Homo sapiens) (UniProt Q9HC29); test: Inhibition of human NOD2 expressed in HEK293 cells coexpressing NFkappaB-SEAP reporter at 10 uM measured after 7 to 9 hrs by HEKBIue reporter assay; format: cell-based; settings: time 7-9 hrs
[5] = Clearance in C57BL/6 mouse at 10 mg/kg, ip by LC-MS/MS analysis; format: ADME, organism-based; settings: in vivo
Procedure, shortened: (§1)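 Single 10 mg/kg intraperitoneal dose formulated in 6% Captisol in water, given to 8-week-old female C57BL/6 mice, n = 5 mice per group; plasma concentrations followed over time to derive PK parameters.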

[6] = AUC in C57BL/6 mouse at 10 mg/kg, ip by LC-MS/MS analysis; format: ADME, organism-based; parameters: dose 10 mg/kg; settings: in vivo; procedure, shortened: as §1
[7] = Aqueous solubility of compound in PBS buffer at pH 7.4; format: physicochemical
Procedure, shortened: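 Solubility measured in PBS buffer at pH 7.4.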

[8] = Permeability of the compound by PAMPA; format: ADME
[9] = Stability in mouse liver microsomes assessed as half life; format: ADME, Microsome
[10] = Stability in mouse liver microsomes assessed as intrinsic clearance; format: ADME, Microsome

T3 sequence (O43353 whole entry): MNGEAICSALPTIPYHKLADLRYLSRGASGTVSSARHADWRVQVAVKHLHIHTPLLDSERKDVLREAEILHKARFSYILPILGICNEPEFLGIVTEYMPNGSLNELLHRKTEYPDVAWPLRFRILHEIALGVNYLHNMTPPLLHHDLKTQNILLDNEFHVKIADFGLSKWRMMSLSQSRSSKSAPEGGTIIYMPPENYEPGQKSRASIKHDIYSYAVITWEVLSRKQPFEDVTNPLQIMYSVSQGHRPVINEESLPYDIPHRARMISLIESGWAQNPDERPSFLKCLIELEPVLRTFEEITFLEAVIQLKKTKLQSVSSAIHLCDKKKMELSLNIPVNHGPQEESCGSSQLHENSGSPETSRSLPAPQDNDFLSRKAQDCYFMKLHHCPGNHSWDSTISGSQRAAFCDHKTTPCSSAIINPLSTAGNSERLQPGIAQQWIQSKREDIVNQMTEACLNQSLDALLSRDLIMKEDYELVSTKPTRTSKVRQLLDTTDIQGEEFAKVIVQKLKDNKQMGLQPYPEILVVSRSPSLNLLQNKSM
Sequence of Nucleotide-binding oligomerization domain-containing protein 2 (Homo sapiens) (Q9HC29 whole entry, the tested form may be a part): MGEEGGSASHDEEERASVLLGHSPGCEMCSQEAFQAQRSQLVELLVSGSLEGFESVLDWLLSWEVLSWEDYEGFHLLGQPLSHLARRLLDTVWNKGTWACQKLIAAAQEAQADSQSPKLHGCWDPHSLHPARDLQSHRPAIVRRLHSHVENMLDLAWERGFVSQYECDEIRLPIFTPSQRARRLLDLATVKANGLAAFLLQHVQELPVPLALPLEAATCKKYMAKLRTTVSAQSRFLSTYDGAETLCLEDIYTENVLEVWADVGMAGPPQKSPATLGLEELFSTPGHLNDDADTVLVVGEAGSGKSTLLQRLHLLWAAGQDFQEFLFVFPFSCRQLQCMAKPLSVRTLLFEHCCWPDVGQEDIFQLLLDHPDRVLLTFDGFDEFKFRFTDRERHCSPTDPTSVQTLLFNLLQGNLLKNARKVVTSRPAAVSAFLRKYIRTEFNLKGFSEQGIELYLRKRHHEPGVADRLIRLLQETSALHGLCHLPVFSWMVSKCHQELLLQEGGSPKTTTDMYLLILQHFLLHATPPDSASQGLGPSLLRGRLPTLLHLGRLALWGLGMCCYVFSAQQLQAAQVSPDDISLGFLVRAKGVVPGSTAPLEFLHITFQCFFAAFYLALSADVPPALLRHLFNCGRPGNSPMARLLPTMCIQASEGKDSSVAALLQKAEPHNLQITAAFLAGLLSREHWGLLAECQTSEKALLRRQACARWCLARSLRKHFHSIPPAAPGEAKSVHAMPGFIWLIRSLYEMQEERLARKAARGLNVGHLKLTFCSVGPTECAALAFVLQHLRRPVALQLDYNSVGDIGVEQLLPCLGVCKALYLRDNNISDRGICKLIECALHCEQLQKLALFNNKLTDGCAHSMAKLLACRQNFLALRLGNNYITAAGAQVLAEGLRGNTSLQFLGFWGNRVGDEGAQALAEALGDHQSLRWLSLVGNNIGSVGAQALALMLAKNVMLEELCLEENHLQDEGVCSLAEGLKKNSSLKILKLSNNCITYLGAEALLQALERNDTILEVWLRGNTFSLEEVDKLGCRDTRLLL

Compound | IC50 (Activin receptor type-1) | inhibition [1] | IC50 [2] | other results
CCCS(=O)(=O)Nc1cc(-c2cc(-c3ccc(N4CCNCC4)cc3)cnc2N)ccc1O | 0.387 µM | – | – | –
COc1cc(-c2cc(-c3ccc(N4CCNCC4)cc3)cnc2N)cc(F)c1OC | 0.029 µM | – | – | –
CCCS(=O)(=O)Nc1cc(-c2cc(-c3cccc(S(C)(=O)=O)c3)cnc2N)ccc1OC | – | inactive | 0.103 µM | –
CCS(=O)(=O)Nc1cc(OC)cc(-c2cc(-c3ccc(N4CCNCC4)cc3)cnc2C)c1 | 0.086 µM | – | 0.127 µM | –
COc1cc(NS(=O)(=O)C(C)C)cc(-c2cc(-c3ccc(N4CCNCC4)cc3)cnc2C)c1 | 0.239 µM | – | 0.076 µM | –
CCOc1cc(NS(=O)(=O)C(C)C)cc(-c2cc(-c3ccc(N4CCNCC4)cc3)cnc2N)c1 | 0.299 µM | – | 0.021 µM | –
CCCS(=O)(=O)Nc1cc(-c2cncc(-c3ccc(N4CCNCC4)cc3)c2)cc(F)c1OC | – | – | 0.027 µM | –
CCCS(=O)(=O)Nc1ccc(-c2cc(-c3ccc(N4CCNCC4)cc3)cnc2C)cc1OC | – | inactive | – | inhibition [3]: inactive
CCCS(=O)(=O)Nc1cc(-c2cc(-c3ccc(N4CCNCC4)cc3)cnc2N)cc(C)c1OC | 0.395 µM | – | 0.041 µM | –
CCCS(=O)(=O)Nc1cc(-c2cc(-c3ccc(N4CCNCC4)cc3)cnc2N)cc(Cl)c1OC | 0.202 µM | – | 0.021 µM | –
CCCS(=O)(=O)Nc1cc(-c2cc(-c3ccc(N4CCNCC4)cc3)cnc2C)cc(F)c1OC | – | inactive | – | –
CCCS(=O)(=O)NCc1cc(-c2cc(-c3ccc(N4CCNCC4)cc3)cnc2N)ccc1OC | 0.145 µM | – | 0.099 µM | –
CCCS(=O)(=O)Nc1cc(-c2cc(-c3ccc(N4CCNCC4)cc3)cnc2N)cc(OCC)c1OC | – | inactive | – | inhibition [3]: inactive; inhibition [4]: inactive
CCCS(=O)(=O)Nc1cc(-c2cc(-c3ccc(S(C)(=O)=O)cc3)cnc2N)ccc1OC | – | inactive | 0.264 µM | inhibition [4]: inactive
CCCS(=O)(=O)Nc1cc(-c2cc(-c3ccc(N4CCNCC4)cc3)cnc2N)cc2c1OCCO2 | – | inactive | 0.52 µM | –
COc1cc(NS(C)(=O)=O)cc(-c2cc(-c3ccc(N4CCNCC4)cc3)cnc2C)c1 | 0.031 µM | – | 0.296 µM | –

Compound | IC50 (Activin receptor type-1) | inhibition [1] | IC50 [2] | other results
CCCS(=O)(=O)Nc1cc(-c2cc(-c3ccccc3S(C)(=O)=O)cnc2N)ccc1OC | – | inactive | – | inhibition [3]: inactive; inhibition [4]: inactive
COc1cc(NS(C)(=O)=O)cc(-c2cc(-c3ccc(N4CCNCC4)cc3)cnc2N)c1 | 0.005 µM | – | 0.051 µM | –
CCCS(=O)(=O)Nc1cc(-c2cc(-c3ccc(N4CCNCC4)cc3)cnc2N)cc(F)c1OC | 0.348 µM | – | 0.016 µM | CL/F [5]: 59.7 mL/min/kg; AUC [6]: 2920 ng·h/mL; solubility [7]: >= 100 uM; permeability [8]: 2.9 10^-6 cm/s; t1/2 [9]: 25.6 min; CLint [10]: 27 µL/min/mg
CC(C)Oc1cc(NS(=O)(=O)C(C)C)cc(-c2cc(-c3ccc(N4CCNCC4)cc3)cnc2N)c1 | – | inactive | 0.018 µM | –
CCCS(=O)(=O)Nc1cc(-c2cc(-c3ccc(N4CCNCC4)cc3)cnc2N)ccc1OC | 3.54 µM | – | 0.032 µM | –
CCCS(=O)(=O)Nc1cc(-c2cc(-c3ccc(N4CCNCC4)cc3)cnc2N)ccc1C | 2.12 µM | – | 0.102 µM | –
COc1cc(NS(=O)(=O)C(C)C)cc(-c2cc(-c3ccc(N4CCNCC4)cc3)cnc2N)c1 | 0.011 µM | – | 0.013 µM | –
CCCS(=O)(=O)Nc1cc(OC)cc(-c2cc(-c3ccc(N4CCNCC4)cc3)cnc2N)c1 | 0.009 µM | – | 0.014 µM | –
CCCS(=O)(=O)N1CCc2ccc(-c3cc(-c4ccc(N5CCNCC5)cc4)cnc3N)cc21 | – | inactive | 0.185 µM | –
COc1cc(-c2cc(-c3ccc(N4CCNCC4)cc3)cnc2C)cc(OC)c1OC | – | – | 0.1 µM | inhibition [4]: inactive
CCCS(=O)(=O)Nc1cc(OC)cc(-c2cc(-c3ccc(N4CCNCC4)cc3)cnc2C)c1 | 0.108 µM | – | 0.164 µM | –
CCCS(=O)(=O)N1CCOc2ccc(-c3cc(-c4ccc(N5CCNCC5)cc4)cnc3N)cc21 | – | inactive | 0.078 µM | –
COc1cc(NS(=O)(=O)c2ccccc2)cc(-c2cc(-c3ccc(N4CCNCC4)cc3)cnc2N)c1 | 0.005 µM | – | 0.023 µM | –
CCCS(=O)(=O)Nc1cc(-c2cc(-c3cccc(N4CCNCC4)c3)cnc2N)cc(F)c1OC | 0.522 µM | – | 0.011 µM | –
CCCS(=O)(=O)Nc1cc(-c2cc(-c3ccc(N4CCNCC4)cc3)cnc2N)cc(OC)c1OC | 0.057 µM | – | – | –
CCCS(=O)(=O)Nc1cc(-c2cc(-c3ccc(N4CCNCC4)cc3)cnc2N)cc(OC)c1C | 0.355 µM | – | – | inhibition [3]: inactive
